Source: ChEMBL document CHEMBL3585252, “Selaginellin and biflavonoids as protein tyrosine phosphatase 1B inhibitors from Selaginella tamariscina and their glucose uptake stimulatory effects” (Bioorg Med Chem, 2015)

Legend:
[1] = target: T1, Tyrosine-protein phosphatase non-receptor type 1 (Mus musculus) (UniProt P35821); test: Inhibition of PTP1B in mouse 3T3L1 cells assessed as stimulation of 2-NBDG uptake preincubated for 24 hrs followed by 2-NBDG addition measured after 30 mins by fluorescence reader analysis; type: cell-based; details: 3T3-L1
T1 sequence (whole entry): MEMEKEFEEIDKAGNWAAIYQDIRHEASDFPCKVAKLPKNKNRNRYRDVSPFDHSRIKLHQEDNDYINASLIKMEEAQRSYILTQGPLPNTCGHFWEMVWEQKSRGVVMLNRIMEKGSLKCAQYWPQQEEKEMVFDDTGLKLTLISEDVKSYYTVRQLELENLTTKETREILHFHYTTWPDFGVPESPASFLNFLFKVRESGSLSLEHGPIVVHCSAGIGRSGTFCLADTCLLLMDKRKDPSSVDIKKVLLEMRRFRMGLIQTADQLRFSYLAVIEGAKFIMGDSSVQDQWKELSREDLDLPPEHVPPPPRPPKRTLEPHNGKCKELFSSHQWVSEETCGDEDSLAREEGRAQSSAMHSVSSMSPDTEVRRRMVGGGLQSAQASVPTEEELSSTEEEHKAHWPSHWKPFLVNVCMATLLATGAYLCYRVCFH
Procedure, shortened: (§1)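 3T3-L1 preadipocytes were grown to confluence and differentiated for 8 days (days 0–8). Mature adipocytes were treated with compound at 5 and 10 µM, or with insulin at 100 nM; DMSO was the vehicle control. 2-NBDG was then added for 30 min. Uptake is expressed as fold induction over the DMSO control.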

[2] = target: T2, Tyrosine-protein phosphatase non-receptor type 1 (Homo sapiens, UniProt P18031); test: (§2) Inhibition of human recombinant PTP1B using p-NPP as substrate preincubated for 10 mins followed by substrate addition measured after 20 mins by microplate reader analysis
T2 sequence (P18031 whole entry): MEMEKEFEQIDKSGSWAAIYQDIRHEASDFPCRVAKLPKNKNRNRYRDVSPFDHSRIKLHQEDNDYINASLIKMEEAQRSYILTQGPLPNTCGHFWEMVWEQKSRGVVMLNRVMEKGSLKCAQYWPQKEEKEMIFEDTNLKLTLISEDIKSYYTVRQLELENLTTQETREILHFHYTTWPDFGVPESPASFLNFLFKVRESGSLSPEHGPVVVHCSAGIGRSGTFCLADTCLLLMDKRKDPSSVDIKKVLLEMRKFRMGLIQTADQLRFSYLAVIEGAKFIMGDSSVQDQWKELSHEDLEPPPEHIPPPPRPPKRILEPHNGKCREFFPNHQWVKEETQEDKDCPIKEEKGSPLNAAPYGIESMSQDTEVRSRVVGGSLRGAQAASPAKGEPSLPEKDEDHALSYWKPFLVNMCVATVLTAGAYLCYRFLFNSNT
Procedure, shortened: (§3)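 Enzyme inhibition was tested at graded concentrations. IC50 was obtained by regression analysis and reported as mean ± SD of three replicates.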

[3] = target: T3, Tyrosine-protein phosphatase non-receptor type 1 (Homo sapiens) (UniProt P18031); test: as §2; procedure, shortened: as §3
T3 sequence (whole entry): T2 sequence (P18031 whole entry)

[4] = Cytotoxicity against mouse 3T3L1 cells assessed as inhibition of cell viability at 5 to 10 uM after 48 hrs by MTT assay; type: cell-based; details: 3t3-l1, 48 h
Procedure, shortened: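 Differentiated 3T3-L1 adipocytes were exposed to compound at 5 and 10 µM without 2-NBDG. Viability was read by MTT assay.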

[5] = target: T2, Tyrosine-protein phosphatase non-receptor type 1; test: Mixed-competitive inhibition of human recombinant PTP1B using p-NPP as substrate preincubated for 10 mins followed by substrate addition measured after 20 mins by Lineweaver-Burk/Dixon plot analysis
Procedure, shortened: (§4)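 Kinetic mode and Ki came from Lineweaver–Burk and Dixon plots of initial velocity at several substrate and inhibitor concentrations. Ki was read as the negative x-axis value where three Dixon lines intersect. Data are the mean reciprocal initial velocity, n = 3 replicates per substrate concentration.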

[6] = target: T1, Tyrosine-protein phosphatase non-receptor type 1 (Mus musculus); test: Inhibition of PTP1B in mouse 3T3L1 cells assessed as stimulation of 2-NBDG uptake at 10 uM preincubated for 24 hrs followed by 2-NBDG addition measured after 30 mins by fluorescence reader analysis relative to control; type: cell-based; details: 3T3-L1; procedure, shortened: as §1
[7] = target: T2, Tyrosine-protein phosphatase non-receptor type 1; test: Uncompetitive inhibition of human recombinant PTP1B using p-NPP as substrate preincubated for 10 mins followed by substrate addition measured after 20 mins by Lineweaver-Burk/Dixon plot analysis; procedure, shortened: as §4
[8] = target: T2, Tyrosine-protein phosphatase non-receptor type 1; test: Competitive inhibition of human recombinant PTP1B using p-NPP as substrate preincubated for 10 mins followed by substrate addition measured after 20 mins by Lineweaver-Burk/Dixon plot analysis; procedure, shortened: as §4

| inhibition [1] | IC50 [2] | inhibition [3] | Ki [5] | fold change (FC) [6] | Ki [7] | Ki [8] | Structure (SMILES) | Activity [4] |
| --- | --- | --- | --- | --- | --- | --- | --- | --- |
| Dose-dependent effect | 13.2 µM | Dose-dependent effect | 14.5 µM | 1.24 | – | – | O=C(O)c1c(-c2ccc(O)cc2)ccc(CO)c1C#Cc1ccc(O)cc1 | Non-toxic |
| Dose-dependent effect | 9.8 µM | Dose-dependent effect | – | – | 10.4 µM | – | O=C1C[C@@H](c2cc(-c3c(O)ccc4c(=O)cc(-c5ccc(O)cc5)oc34)c(O)cc2O)Oc2cc(O)cc(O)c21 | Non-toxic |
| Dose-dependent effect | 4.5 µM | Dose-dependent effect | 4.6 µM | 1.44 | – | – | O=c1c(-c2c(O)cc(O)c3c(=O)cc(-c4ccc(O)cc4)oc23)c(-c2ccc(O)cc2)oc2cc(O)cc(O)c12 | Non-toxic |
| Dose-dependent effect | 7.4 µM | Dose-dependent effect | 7.8 µM | – | – | – | O=c1cc(-c2ccc(O)c(-c3c(O)cc(O)c4c(=O)cc(-c5ccc(O)cc5)oc34)c2)oc2cc(O)cc(O)c12 [AMENTOFLAVONE] | Non-toxic |
| Dose-dependent effect | 9.6 µM | Dose-dependent effect | – | – | – | 10.7 µM | O=c1cc(-c2ccc(O)cc2)oc2c(-c3c(O)cc(O)c4c(=O)cc(-c5ccc(O)cc5)oc34)c(O)cc(O)c12 [CUPRESSUFLAVONE] | Non-toxic |
| Dose-dependent effect | 6.2 µM | Dose-dependent effect | 6.8 µM | – | – | – | O=c1cc(-c2ccc(O)c(-c3c(O)cc4oc(-c5ccc(O)cc5)cc(=O)c4c3O)c2)oc2cc(O)cc(O)c12 [ROBUSTAFLAVONE] | Non-toxic |
| Dose-dependent effect | 5.4 µM | Dose-dependent effect | 4.5 µM | 1.47 | – | – | O=c1cc(-c2ccc(O)c(-c3c(-c4ccc(O)cc4)oc4cc(O)cc(O)c4c3=O)c2)oc2cc(O)cc(O)c12 [TAIWANIAFLAVONE] | Non-toxic |
